Bioassay records deposited in PubChem BioAssay by several laboratories.
A selection: hits, their analogues and other compounds. The true share with any hit is near 2.6%.
MEKK2mut PB1 HTS: MEK5 binding signal on mutant MEKK2 PB1, primary screen, biochemical, multiplex bead flow cytometry, Alexa488-MEK5; Alexa488-MEK5 binding to MEKK2 mutant; percent response, % at 10 µM; hit rate 0.35% among 290,000; AID 1530, 2009; in the data active means percent response above about 24%, passing the limit was not always enough
MEKK3 PB1 HTS: modulators of MEKK3-MEK5 PB1 binding, primary screen, biochemical, wildtype MEKK3, multiplex bead flow cytometry, Alexa488-MEK5; Mitogen-activated protein kinase kinase kinase 3 (Homo sapiens), Q99759; hit rate 1.4% among 290,000; bead-based flow cytometry, Alexa488-MEK5 binding to MEKK3; actives lie on both sides; 0 = blocked by unlabeled MEK5, 100 = vehicle; AID 1529, 2009; binding response (% of control), % at 10 µM;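 active means binding response more than 3 SD above or below the average of its plate-row segment, actives on both sides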;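 further: Alexa488 bead fluorescence after subtracting the streptavidin-only scavenger bead signal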
Target sequence (Q99759 whole entry, looked up): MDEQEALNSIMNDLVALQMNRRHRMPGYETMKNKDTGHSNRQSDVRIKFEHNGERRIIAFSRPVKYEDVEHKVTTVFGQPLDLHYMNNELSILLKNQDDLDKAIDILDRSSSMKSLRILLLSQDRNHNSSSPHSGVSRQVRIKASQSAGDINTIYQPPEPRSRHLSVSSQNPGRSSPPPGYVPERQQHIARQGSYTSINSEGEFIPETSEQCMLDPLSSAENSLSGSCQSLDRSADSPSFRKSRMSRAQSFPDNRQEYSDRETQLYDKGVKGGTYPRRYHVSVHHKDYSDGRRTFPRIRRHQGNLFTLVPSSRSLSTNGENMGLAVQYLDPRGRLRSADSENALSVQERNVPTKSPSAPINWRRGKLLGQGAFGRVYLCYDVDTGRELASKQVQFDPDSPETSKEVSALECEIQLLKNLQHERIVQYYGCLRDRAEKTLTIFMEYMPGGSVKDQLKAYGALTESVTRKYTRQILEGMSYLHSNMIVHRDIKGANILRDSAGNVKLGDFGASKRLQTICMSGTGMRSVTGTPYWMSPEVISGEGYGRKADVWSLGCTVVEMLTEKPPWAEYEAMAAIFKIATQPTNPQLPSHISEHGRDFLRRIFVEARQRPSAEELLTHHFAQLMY
Hep lipid drop: inhibitors of hepatocyte lipid droplet formation, primary screen, imaging, high-throughput imaging, BODIPY stain. AML12 mouse hepatocytes, oleate lipid droplets. inhibition, % at 6.5 µM. hit rate 0.4% among 240,000. AID 1656, 2009;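 active means lipid droplet intensity inhibited by at least 50%, with more than 500 cells counted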
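Material – AML12 mouse liver cells · Also added – oleate loading, 100 µM · Compound dosing – 6.5 µM single-point dosing · Times – overnight treatment with compound plus oleate · Measured by – fluorescence imaging, 20x objective, two fields per well · Read-out – percent inhibition of filter-corrected integrated lipid droplet intensity per well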
MEKK2 WT-MEK5: modulators of MEK5 binding to wildtype MEKK2, primary screen, biochemical, multiplex bead flow cytometry, Alexa488-MEK5; Mitogen-activated protein kinase kinase kinase 2 (Homo sapiens), Q9Y2U5; Alexa488-MEK5 binding to MEKK2 WT; actives lie on both sides; binding response (% of control), % at 10 µM; hit rate 1.1% among 290,000; AID 1531, 2009; in the data active means binding response below about 67% or above about 130%
MEKK2wt confirm: modulators of MEK5 binding to wildtype MEKK2, confirmation, biochemical, single concentration, multiplex bead flow cytometry. Alexa488-MEK5 binding to MEKK2 WT; actives lie on both sides. binding response (% of control), % at 10 µM. AID 1892, 2009. shares compounds with MEKK3 PB1 HTS. hit rate 2.4% among 5,900; in the data active means binding response below about 16% or above about 210%; inactive means in between
MEKK2mut-MEK5: mutant MEKK2 PB1-MEK5 binding signal retest – biochemical, single concentration, multiplex bead flow cytometry, confirmation | Alexa488-MEK5 binding to MEKK2 mutant | hit rate 2% among 5,900 | percent response, % at 10 µM | shares compounds with MEKK3 PB1 HTS | AID 1893, 2009; in the data active means percent response mostly above about 71%, no sharp cut-off; inactive means mostly below about 38%;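 further: higher means compound restores mutant binding toward wildtype level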
MEKK3-MEK5 inh: MEKK3 wild-type PB1 binding to MEK5, inhibitors, confirmation, biochemical, bead multiplex flow cytometry, single concentration, wildtype; shares compounds with MEKK3 PB1 HTS; Alexa488-MEK5 binding to MEKK3; stronger effect = lower value; binding response (% of control), % at 10 µM; hit rate 1.8% among 5,900;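 active means binding response below 72% of control, or above a set upper limit, though filed actives all read lower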;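 further: 100% = DMSO only wells and 0% = binding blocked by excess unlabeled MEK5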
* = called active by the depositor; / = no result shown; [ ] = another dose, or the depositor's remark.

SMILES | MEKK2mut PB1 HTS | MEKK3 PB1 HTS | Hep lipid drop | MEKK2 WT-MEK5 | MEKK2wt confirm | MEKK2mut-MEK5 | MEKK3-MEK5 inh
CCOC(=O)CSc1nc(N)c(C#N)c(-c2cccs2)c1C#N | 8.0 | 101.0 | / | 98.0 | / | / | /
COc1ccc(-c2c(-c3ccc(OCC(=O)NN)cc3O)n[nH]c2C(F)(F)F)cc1 | 0.0 | 130.0* | 1.2 | 107.0 | 100.0 | -11.0 | 97.0
COc1ccc(C(=O)N2CCN(c3ccc(NC(=O)c4ccco4)cc3)CC2)cc1 | 3.0 | 95.0 | 9.0 | 100.0 | / | / | /
Cc1cc2ccccc2n1CCNC(=O)C(C)Oc1ccccc1 (configuration not stated) | -10.0 | 80.0*[inhibitor] | -2.3 | 64.0*[inhibitor] | 49.0 | -16.0 | 82.0
CC1(C)CC(=O)C2=C(C1)Nc1ncnn1C2c1cccs1 (configuration not stated) | 1.0 | 145.0* | -1.6 | 124.0 | 110.0 | 6.0 | 107.0
COc1ccc(-n2cc(CNCc3cnc4ccccn34)c(-c3cccc(F)c3)n2)cc1 | 59.0* | 106.0 | -2.5 | 170.0* | 151.0 | 41.0 | 116.0
CCCn1c(C)cc(C(=O)COC(=O)c2ccc[nH]c2=O)c1C | 0.0 | 130.0* | 12.3 | 106.0 | 97.0 | -2.0 | 102.0
COc1ccccc1NC(=O)N1CCC(C(=O)c2ccc(F)cc2)CC1 | 8.0 | 103.0 | 39.0 | 107.0 | / | / | /
Cc1ccc(S(=O)(=O)N2CCN(CC(=O)N/N=C/C=C/c3ccccc3)CC2)cc1 | 0.0 | 138.0* | -1.5 | 106.0 | 97.0 | 1.0 | 103.0
CN(C)CCNc1oc(COc2ccc(Cl)cc2Cl)nc1C#N | 55.0* | 114.0 | / | 170.0* | 152.0 | 32.0 | 110.0
Cc1ccc(C)c(-n2c(SCC(=O)Nc3nonc3C)nnc2-c2ccoc2C)c1 | 2.0 | 101.0 | / | 99.0 | / | / | /
CCCN(Cc1cc2cc(C)ccc2[nH]c1=O)C(=O)c1cccc([N+](=O)[O-])c1 | 24.0 | 130.0* | -3.2 | 127.0 | 102.0 | -11.0 | 94.0
COc1cc(O)c(C(CC(=O)N2CCN(c3ccccc3)CC2)c2ccc3c(c2)OCO3)c(OC)c1 (configuration not stated) | 0.0 | 130.0* | -11.7 | 153.0* | 100.0 | -7.0 | 104.0
COc1ccc(NS(=O)(=O)c2cccc3cccnc23)cc1 | -2.0 | 72.0*[inhibitor] | 0.0 | 89.0 | 107.0 | 6.0 | 107.0
Cc1cccc(CC(=O)c2c[nH]c3ccccc23)c1 | -3.0 | 96.0 | -30.5 | 98.0 | / | / | /
CN(C)c1ccc(CN2CCC(C(N)=O)CC2)cc1 | -5.0 | 92.0 | 4.8 | 92.0 | / | / | /
Cc1cccc(NC(=O)CSc2n[nH]c(-c3cccnc3)n2)c1 | 2.0 | 97.0 | -21.5 | 98.0 | / | / | /
CC(C)c1ccc(NC(=O)C(c2ccccc2)N2CC(=O)Nc3ccccc32)cc1 (configuration not stated) | -7.0 | 67.0 | -0.5 | 72.0 | / | / | /
CS(=O)(=O)c1ccc(CNC(=O)C2(C(F)(F)F)C/C(=C\Cc3ccccc3)CCCO2)cc1 (configuration not stated) | -7.0 | 81.0*[inhibitor] | / | 85.0 | 102.0 | 5.0 | 104.0
C#CCOCCOCCOCCNc1nc(N2CCN(C(=O)[C@H]([C@@H](C)CC)n3cc([C@@H](N)CO)nn3)CC2)nc(N2CCN(C(=O)[C@H](Cc3ccc(O)cc3)n3cc([C@@H](N)CC(C)C)nn3)CC2)n1 | 3.0 | 75.0 | -9.1 | 116.0 | / | / | /
COc1cccc(NC(=O)CCC2CCN(C(=O)c3ccc(C(C)=O)s3)CC2)c1 | 3.0 | 101.0 | 6.4 | 102.0 | / | / | /
COc1ccc(C(CC(=O)N2CCOCC2)c2c(O)cc(OC)cc2OC)cc1 (configuration not stated) | 0.0 | 133.0* | 8.5 | 165.0* | 102.0 | 4.0 | 96.0
CN1CCN(C(=O)c2ccccc2NC(=O)CCN2C(=O)c3ccccc3C2=O)CC1 | 1.0 | 100.0 | 3.2 | 104.0 | / | / | /
